Test results taken from PubChem BioAssay AID743338 (The Scripps Research Institute Molecular Screening Center, 2014).
Active and inactive are the calls of the source.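 Rule for the calls: active = IC50 at or below 10 µM; inactive = IC50 above 10 µM.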

Target: Disintegrin and metalloproteinase domain-containing protein 10 (Homo sapiens) (UniProt O14672)
Experiment: inhibition of ADAM10 substrate cleavage, late-stage follow-up, ADAM10 exosite inhibitor project, biochemical, QFRET peptide, fluorescence (AID 743338)
Conditions: recombinant ADAM10, QFRET peptide cleavage
Outline: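 Assay system: recombinant human ADAM10 enzyme. Medium: HEPES 50 mM buffer, pH 7.5, with 0.01% Brij. Schedule: Enzyme–compound preincubation 30 min at 25 °C, substrate reaction 3 h. Read-out: IC50 from four-parameter fit of control-normalized percent inhibition. Control set: 1 µM marimastat high, DMSO low. Replication: triplicate.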

Sequence of Disintegrin and metalloproteinase domain-containing protein 10 (Homo sapiens) (O14672 214-748 limits assumed): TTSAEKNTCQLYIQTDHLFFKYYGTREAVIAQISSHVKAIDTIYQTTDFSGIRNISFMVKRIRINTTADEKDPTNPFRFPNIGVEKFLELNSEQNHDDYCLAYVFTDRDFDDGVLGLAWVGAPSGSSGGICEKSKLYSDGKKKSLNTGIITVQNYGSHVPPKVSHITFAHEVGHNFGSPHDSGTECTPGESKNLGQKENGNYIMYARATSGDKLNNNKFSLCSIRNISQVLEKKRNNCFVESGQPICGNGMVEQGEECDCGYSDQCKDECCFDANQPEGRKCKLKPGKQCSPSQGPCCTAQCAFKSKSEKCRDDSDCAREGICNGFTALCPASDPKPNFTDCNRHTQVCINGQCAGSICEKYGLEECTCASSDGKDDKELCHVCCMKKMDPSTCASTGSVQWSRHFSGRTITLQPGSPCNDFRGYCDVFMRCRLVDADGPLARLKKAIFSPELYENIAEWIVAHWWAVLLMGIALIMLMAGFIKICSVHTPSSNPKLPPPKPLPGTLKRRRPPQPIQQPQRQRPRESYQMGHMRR

SMILES | IC50
COc1cccc(C(=O)NNC(=O)C(=O)Nc2ccc(C)c(Cl)c2)c1 | 6.5 µM
CS(=O)(=O)N(CC(=O)Nc1ccccc1Sc1ccccc1)c1cccc(Br)c1 | > 69.5 µM (inactive)
O=C(Nc1ccc(OCC(F)(F)C(F)(F)F)c(C(F)(F)F)c1)c1ccc(F)cc1 | > 69.5 µM (inactive)
O=S(=O)(NCC(Nc1ccc(Cl)cc1)c1ccccc1)c1ccc(Cl)cc1 (stereo not drawn) | > 69.5 µM (inactive)
COc1ccc2nc(SCC(=O)Nc3ccc(S(=O)(=O)N4CCCC4)cc3)c(C#N)cc2c1 | > 69.5 µM (inactive)
O=C(Nc1ccc(OCC(F)(F)C(F)F)c(C(F)(F)F)c1)c1ccc(Cl)cc1 | > 69.5 µM (inactive)
O=C(O)CCC(=O)c1c[nH]c2ccccc12 | > 69.5 µM (inactive)
Cc1ccc(CC2(c3ccccc3)NC(=O)NC2=O)cc1 (stereo not drawn) | > 69.5 µM (inactive)
C=C(C)COc1ccc(-c2n[nH]c(C)c2Oc2ccccc2OC)c(O)c1 | inactive
CCCCN(Cc1ccccc1)S(=O)(=O)c1cc(Br)cc2c1N(C(C)=O)C(C)C2 (stereo not drawn) | > 69.5 µM (inactive)
C=C(C)COc1ccc(-c2[nH]ncc2Oc2cccc(OC)c2)c(O)c1 | inactive
Cc1ccc(OCC(O)Cn2c3ccccc3c3ccccc32)cc1 (stereo not drawn) | > 69.5 µM (inactive)
CCOc1ccc(NC(=O)CC2SC(=O)N(c3ccccc3)C2=O)cc1 (stereo not drawn) | > 69.5 µM (inactive)
O=S(=O)(NCC(Nc1ccc(Cl)cc1)c1ccccc1)c1ccccc1 (stereo not drawn) | > 69.5 µM (inactive)
Cc1ccc(S(=O)(=O)Nc2ccc(Cl)cc2)cc1NC(=O)c1cc2c(s1)CCCC2 | > 69.5 µM (inactive)
C=C(C)COc1ccc(-c2[nH]ncc2Oc2ccc(OC)cc2)c(O)c1 | inactive
O=C(CN(Cc1cccs1)S(=O)(=O)c1ccc(S(=O)(=O)NC2CCCCC2)cc1)Nc1ccccc1 | > 69.5 µM (inactive)
COc1ccccc1NS(=O)(=O)c1cccc(NC(=O)Nc2ccc(Cl)cc2)c1 | > 69.5 µM (inactive)
O=C1NC(=O)C(Cc2ccc(Cl)cc2)(c2ccccc2)N1 (stereo not drawn) | inactive
Oc1cc2c(cc1C(c1ccc(Cl)c(Cl)c1)N1CCCC1)OCO2 (stereo not drawn) | 4.87 µM
O=C(Nc1ccc(OCC(F)(F)C(F)(F)F)c(C(F)(F)F)c1)c1ccc(Br)cc1 | > 69.5 µM (inactive)
COc1ccc(-c2ccc(-c3noc(-c4cccc(OC)c4)n3)c(OC)n2)cc1 | > 69.5 µM (inactive)
Cc1csc(-c2cnn(-c3ccccc3)c2NC(=O)c2ccc(C(F)(F)F)cc2)n1 | > 69.5 µM (inactive)
